Test results from ChEMBL document CHEMBL1147076, “Antitumor activity of MLN8054, an orally active small-molecule inhibitor of Aurora A kinase” (Proc Natl Acad Sci U S A, 2007).

Columns and labels:
[1] = molecular target: Tyrosine-protein kinase receptor TYRO3 (Homo sapiens) (UniProt Q06418); test: Activity of human Rse kinase at 1 uM
In short: (§1)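 Single-concentration screen across a 226-kinase panel run by an outside provider; test compound at 1 μM with 10 μM ATP in every assay. Other conditions not detailed.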

[2] = molecular target: Macrophage colony-stimulating factor 1 receptor (Homo sapiens) (UniProt P07333); test: Activity of human FMS kinase at 1 uM
[3] = molecular target: Protein kinase C beta type (Homo sapiens) (UniProt P05771); test: Activity of human PKC-beta-1 kinase at 1 uM
In short: (§2)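 Single-point screen in a 226-kinase panel run by an outside service. Test compound at 1 μM with ATP at 10 μM in every assay. Other assay conditions are not given.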

[4] = molecular target: Serine/threonine-protein kinase Chk1 (Homo sapiens) (UniProt O14757); test: Activity of human CHK1 kinase at 1 uM
In short: (§3)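 Single-point kinase profiling: each kinase in a 226-kinase panel tested with compound at 1 μM and ATP at 10 μM in every assay, run by an external screening service.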

[5] = molecular target: Interleukin-1 receptor-associated kinase 1 (Homo sapiens) (UniProt P51617); test: Activity of human IRAK1 kinase at 1 uM
[6] = molecular target: PAS domain-containing serine/threonine-protein kinase (Homo sapiens) (UniProt Q96RG2); test: Activity of human PASK kinase at 1 uM; in short: as §3
[7] = molecular target: Glycogen synthase kinase-3 alpha (Homo sapiens) (UniProt P49840); test: Activity of human GSK3-alpha kinase at 1 uM
[8] = species: Homo sapiens; test: Activity of human CaMK1 kinase at 1 uM
[9] = molecular target: Phosphorylase b kinase gamma catalytic chain, liver/testis isoform (Homo sapiens) (UniProt P15735); test: Activity of human PhKgamma2 kinase at 1 uM; in short: as §2
[10] = test system: PC-3; test: Cell cycle arrest in human PC3 cells by accumulation at G2/M phase at 1 uM after 48 hrs by flow cytometry relative to control; format: functional
In short: (§4)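 DNA content profiles by flow cytometry of PC-3 prostate tumor cells exposed to drug diluted in DMSO for 24 or 48 h. Phase distribution was compared with DMSO-treated control cells.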

[11] = molecular target: Ephrin type-B receptor 1 (Homo sapiens) (UniProt P54762); test: Activity of human EphB1 kinase at 1 uM; in short: as §3
[12] = molecular target: Dual specificity protein kinase CLK3 (Homo sapiens) (UniProt P49761); test: Activity of human CLK3 kinase at 1 uM
[13] = test system: Calu-6; test: Antiproliferative activity against human Calu6 cells after 96 hrs by BrdU cell proliferation ELISA; format: functional, cell-based; details: Calu-6, 96 h
In short: (§5)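 BrdU incorporation proliferation assay on cultured human tumor lines; IC50 values derived from growth inhibition.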

[14] = molecular target: Protein kinase C zeta type (Homo sapiens) (UniProt Q05513); test: Activity of human PKCzeta kinase at 1 uM; in short: as §2
[15] = molecular target: Angiopoietin-1 receptor (Homo sapiens) (UniProt Q02763); test: Activity of human Tie2 kinase at 1 uM; in short: as §2
[16] = test system: PC-3; test: Cell cycle arrest in human PC3 cells by accumulation at G1 phase at 4 uM after 48 hrs by flow cytometry relative to control; format: functional; in short: as §4
[17] = molecular target: Protein kinase C alpha type (Homo sapiens) (UniProt P17252); test: Activity of human PKCalpha kinase at 1 uM; in short: as §2
[18] = molecular target: Serine/threonine-protein kinase MRCK alpha (Homo sapiens) (UniProt Q5VT25); test: Activity of human MRCKalpha kinase at 1 uM
[19] = test system: SW480; test: Antiproliferative activity against human SW480 cells after 96 hrs by BrdU cell proliferation ELISA; format: functional, cell-based; details: SW480, 96 h; in short: as §5
[20] = molecular target: Insulin-like growth factor 1 receptor (Homo sapiens) (UniProt P08069); test: Activity of human IGF1R kinase at 1 uM
[21] = molecular target: Cyclin-dependent kinase 2/cyclin E1 (Homo sapiens) (UniProt P24864+P24941); test: Activity of human CDK2/cyclin E kinase at 1 uM; format: protein-complex assay
[22] = molecular target: Serine/threonine-protein kinase Nek2 (Homo sapiens) (UniProt P51955); test: Activity of human NEK2 kinase at 1 uM
[23] = molecular target: Protein kinase C iota type (Homo sapiens) (UniProt P41743); test: Activity of human PKCiota kinase at 1 uM; in short: as §3
[24] = molecular target: Focal adhesion kinase 1 (Homo sapiens) (UniProt Q05397); test: Activity of human FAK kinase at 1 uM
[25] = test system: PC-3; test: Cell cycle arrest in human PC3 cells by accumulation at S phase at 4 uM after 48 hrs by flow cytometry relative to control; format: functional; in short: as §4
[26] = molecular target: Rho-associated protein kinase 1 (Homo sapiens) (UniProt Q13464); test: Activity of human ROCK1 kinase at 1 uM; in short: as §2
[27] = molecular target: Serine/threonine-protein kinase STK11 (Homo sapiens) (UniProt Q15831); test: Activity of human LKB1 kinase at 1 uM
[28] = molecular target: Tyrosine-protein kinase ABL2 (Mus musculus) (UniProt Q4JIM5); test: Activity of mouse Arg kinase at 1 uM; in short: as §1
[29] = molecular target: Serine/threonine-protein kinase pim-2 (Homo sapiens) (UniProt Q9P1W9); test: Activity of human Pim2 kinase at 1 uM; in short: as §2
[30] = molecular target: CDK3/Cyclin E (Homo sapiens) (UniProt P24864+Q00526); test: Activity of human CDK3/cyclin E kinase at 1 uM; format: protein-complex assay; in short: as §3
[31] = test system: PC-3; test: Cell cycle arrest in human PC3 cells by accumulation at G1 phase at 1 uM after 24 hrs by flow cytometry relative to control; format: functional
[32] = test system: PC-3; test: Cell cycle arrest in human PC3 cells by accumulation at G2/M phase at 1 uM after 24 hrs by flow cytometry relative to control; format: functional; in short: as §4
[33] = molecular target: Serine/threonine-protein kinase 10 (Homo sapiens) (UniProt O94804); test: Activity of human LOK kinase at 1 uM
[34] = molecular target: Serine/threonine-protein kinase MRCK beta (Homo sapiens) (UniProt Q9Y5S2); test: Activity of human MRCKbeta kinase at 1 uM
[35] = molecular target: Proto-oncogene tyrosine-protein kinase receptor Ret (Homo sapiens) (UniProt P07949); test: Activity of human Ret kinase at 1 uM; in short: as §1
[36] = test system: PC-3; test: Antiproliferative activity against human PC3 cells after 96 hrs by BrdU cell proliferation ELISA; format: functional, cell-based; details: PC-3, 96 h; in short: as §5
[37] = molecular target: Tyrosine-protein kinase FRK (Homo sapiens) (UniProt P42685); test: Activity of human PTK5 kinase at 1 uM; in short: as §2
[38] = molecular target: G protein-coupled receptor kinase 6 (Homo sapiens) (UniProt P43250); test: Activity of human GRK6 kinase at 1 uM
[39] = species: Bos taurus; test: Activity of bovine PKA kinase at 1 uM
[40] = molecular target: Serine/threonine-protein kinase D1 (Homo sapiens) (UniProt Q15139); test: Activity of human PKCmu kinase at 1 uM; in short: as §3
[41] = molecular target: Homeodomain-interacting protein kinase 2 (Homo sapiens) (UniProt Q9H2X6); test: Activity of human HIPK2 kinase at 1 uM; in short: as §3
[42] = molecular target: Tyrosine-protein kinase Fes/Fps (Homo sapiens) (UniProt P07332); test: Activity of human Fes kinase at 1 uM; in short: as §3
[43] = molecular target: Hepatocyte growth factor receptor (Homo sapiens) (UniProt P08581); test: Activity of human Met kinase at 1 uM; in short: as §3

Insulin-like growth factor 1 receptor (Homo sapiens), sequence (P08069 31-736 limits assumed): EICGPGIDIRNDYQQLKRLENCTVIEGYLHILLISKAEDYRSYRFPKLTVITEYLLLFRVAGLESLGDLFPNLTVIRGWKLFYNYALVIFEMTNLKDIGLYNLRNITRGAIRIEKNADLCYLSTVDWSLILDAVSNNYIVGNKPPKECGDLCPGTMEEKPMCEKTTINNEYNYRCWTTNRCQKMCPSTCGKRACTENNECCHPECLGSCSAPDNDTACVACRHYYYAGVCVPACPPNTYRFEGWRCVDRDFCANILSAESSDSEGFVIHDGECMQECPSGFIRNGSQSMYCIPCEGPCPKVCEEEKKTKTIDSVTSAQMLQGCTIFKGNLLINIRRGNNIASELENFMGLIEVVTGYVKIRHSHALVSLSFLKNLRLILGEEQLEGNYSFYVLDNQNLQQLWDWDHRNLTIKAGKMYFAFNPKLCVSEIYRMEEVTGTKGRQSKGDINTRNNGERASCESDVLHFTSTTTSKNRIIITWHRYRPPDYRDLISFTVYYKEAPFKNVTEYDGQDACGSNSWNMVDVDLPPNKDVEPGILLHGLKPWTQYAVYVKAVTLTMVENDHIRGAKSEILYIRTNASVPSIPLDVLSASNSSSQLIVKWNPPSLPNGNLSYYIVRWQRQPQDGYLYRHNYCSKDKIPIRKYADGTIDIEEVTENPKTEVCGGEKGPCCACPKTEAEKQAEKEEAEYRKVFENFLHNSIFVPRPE
Insulin-like growth factor 1 receptor (Homo sapiens), sequence (P08069 741-1367 limits assumed): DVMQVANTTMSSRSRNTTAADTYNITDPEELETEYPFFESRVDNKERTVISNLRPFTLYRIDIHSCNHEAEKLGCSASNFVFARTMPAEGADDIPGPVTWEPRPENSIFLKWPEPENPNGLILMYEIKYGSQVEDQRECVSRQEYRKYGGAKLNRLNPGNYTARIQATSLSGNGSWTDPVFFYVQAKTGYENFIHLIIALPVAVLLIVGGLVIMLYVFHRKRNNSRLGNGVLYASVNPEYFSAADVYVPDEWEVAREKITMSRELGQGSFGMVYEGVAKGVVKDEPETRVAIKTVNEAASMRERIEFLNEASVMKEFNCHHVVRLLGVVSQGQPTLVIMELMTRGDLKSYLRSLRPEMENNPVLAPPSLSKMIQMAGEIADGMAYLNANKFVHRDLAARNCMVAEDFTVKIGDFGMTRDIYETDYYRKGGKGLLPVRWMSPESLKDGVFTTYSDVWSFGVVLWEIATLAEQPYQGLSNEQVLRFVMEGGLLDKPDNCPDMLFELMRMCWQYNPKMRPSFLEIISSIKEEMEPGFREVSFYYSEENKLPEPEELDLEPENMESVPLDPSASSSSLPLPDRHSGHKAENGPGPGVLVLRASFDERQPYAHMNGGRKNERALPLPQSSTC
Tyrosine-protein kinase Fes/Fps (Homo sapiens), sequence (P07332 whole entry): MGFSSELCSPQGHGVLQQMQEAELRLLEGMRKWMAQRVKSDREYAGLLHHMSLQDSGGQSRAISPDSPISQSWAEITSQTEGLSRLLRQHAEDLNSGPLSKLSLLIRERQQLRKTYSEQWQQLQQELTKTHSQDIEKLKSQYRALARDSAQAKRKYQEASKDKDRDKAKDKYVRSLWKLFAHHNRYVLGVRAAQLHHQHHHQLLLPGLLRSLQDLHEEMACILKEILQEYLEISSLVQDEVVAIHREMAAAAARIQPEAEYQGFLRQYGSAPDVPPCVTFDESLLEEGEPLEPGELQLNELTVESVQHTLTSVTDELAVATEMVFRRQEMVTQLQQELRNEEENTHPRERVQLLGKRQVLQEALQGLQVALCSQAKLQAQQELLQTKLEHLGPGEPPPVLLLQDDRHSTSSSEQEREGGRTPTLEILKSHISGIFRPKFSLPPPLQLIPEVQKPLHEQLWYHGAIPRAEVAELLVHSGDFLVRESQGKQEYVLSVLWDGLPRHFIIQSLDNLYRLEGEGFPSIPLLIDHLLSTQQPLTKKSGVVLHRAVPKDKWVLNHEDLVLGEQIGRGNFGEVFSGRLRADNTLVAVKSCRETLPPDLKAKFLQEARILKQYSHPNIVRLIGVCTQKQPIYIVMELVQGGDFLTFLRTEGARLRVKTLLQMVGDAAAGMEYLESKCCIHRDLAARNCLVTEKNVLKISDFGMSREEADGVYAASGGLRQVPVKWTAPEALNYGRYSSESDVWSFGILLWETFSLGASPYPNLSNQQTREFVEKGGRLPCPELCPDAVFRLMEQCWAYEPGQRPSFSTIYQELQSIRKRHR
Serine/threonine-protein kinase 10 (Homo sapiens), sequence (O94804 whole entry, looked up): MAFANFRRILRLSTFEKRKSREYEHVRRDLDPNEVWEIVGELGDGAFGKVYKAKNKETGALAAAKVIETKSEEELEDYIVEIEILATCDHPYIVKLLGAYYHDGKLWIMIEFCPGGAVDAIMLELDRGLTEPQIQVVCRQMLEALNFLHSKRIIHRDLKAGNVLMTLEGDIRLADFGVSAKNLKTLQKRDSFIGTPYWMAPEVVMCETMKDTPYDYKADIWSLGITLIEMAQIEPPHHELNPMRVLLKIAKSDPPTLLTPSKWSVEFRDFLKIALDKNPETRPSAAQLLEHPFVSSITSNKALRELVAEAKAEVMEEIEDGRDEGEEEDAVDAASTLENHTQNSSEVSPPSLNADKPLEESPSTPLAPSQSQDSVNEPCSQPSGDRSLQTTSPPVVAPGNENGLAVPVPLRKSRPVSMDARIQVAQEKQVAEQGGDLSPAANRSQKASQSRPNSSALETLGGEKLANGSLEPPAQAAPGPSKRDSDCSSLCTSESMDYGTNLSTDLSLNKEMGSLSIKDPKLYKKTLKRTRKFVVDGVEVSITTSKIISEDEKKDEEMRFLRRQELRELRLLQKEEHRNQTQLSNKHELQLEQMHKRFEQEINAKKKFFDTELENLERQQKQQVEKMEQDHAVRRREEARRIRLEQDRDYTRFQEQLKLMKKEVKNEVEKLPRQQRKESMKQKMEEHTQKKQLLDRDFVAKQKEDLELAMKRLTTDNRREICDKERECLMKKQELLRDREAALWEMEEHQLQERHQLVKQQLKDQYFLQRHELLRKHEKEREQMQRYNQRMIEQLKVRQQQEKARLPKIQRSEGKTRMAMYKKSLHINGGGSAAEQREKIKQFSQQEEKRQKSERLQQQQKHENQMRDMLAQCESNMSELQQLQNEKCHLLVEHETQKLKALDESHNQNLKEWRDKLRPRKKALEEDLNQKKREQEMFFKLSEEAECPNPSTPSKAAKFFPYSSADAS
Angiopoietin-1 receptor (Homo sapiens), sequence (Q02763 whole entry): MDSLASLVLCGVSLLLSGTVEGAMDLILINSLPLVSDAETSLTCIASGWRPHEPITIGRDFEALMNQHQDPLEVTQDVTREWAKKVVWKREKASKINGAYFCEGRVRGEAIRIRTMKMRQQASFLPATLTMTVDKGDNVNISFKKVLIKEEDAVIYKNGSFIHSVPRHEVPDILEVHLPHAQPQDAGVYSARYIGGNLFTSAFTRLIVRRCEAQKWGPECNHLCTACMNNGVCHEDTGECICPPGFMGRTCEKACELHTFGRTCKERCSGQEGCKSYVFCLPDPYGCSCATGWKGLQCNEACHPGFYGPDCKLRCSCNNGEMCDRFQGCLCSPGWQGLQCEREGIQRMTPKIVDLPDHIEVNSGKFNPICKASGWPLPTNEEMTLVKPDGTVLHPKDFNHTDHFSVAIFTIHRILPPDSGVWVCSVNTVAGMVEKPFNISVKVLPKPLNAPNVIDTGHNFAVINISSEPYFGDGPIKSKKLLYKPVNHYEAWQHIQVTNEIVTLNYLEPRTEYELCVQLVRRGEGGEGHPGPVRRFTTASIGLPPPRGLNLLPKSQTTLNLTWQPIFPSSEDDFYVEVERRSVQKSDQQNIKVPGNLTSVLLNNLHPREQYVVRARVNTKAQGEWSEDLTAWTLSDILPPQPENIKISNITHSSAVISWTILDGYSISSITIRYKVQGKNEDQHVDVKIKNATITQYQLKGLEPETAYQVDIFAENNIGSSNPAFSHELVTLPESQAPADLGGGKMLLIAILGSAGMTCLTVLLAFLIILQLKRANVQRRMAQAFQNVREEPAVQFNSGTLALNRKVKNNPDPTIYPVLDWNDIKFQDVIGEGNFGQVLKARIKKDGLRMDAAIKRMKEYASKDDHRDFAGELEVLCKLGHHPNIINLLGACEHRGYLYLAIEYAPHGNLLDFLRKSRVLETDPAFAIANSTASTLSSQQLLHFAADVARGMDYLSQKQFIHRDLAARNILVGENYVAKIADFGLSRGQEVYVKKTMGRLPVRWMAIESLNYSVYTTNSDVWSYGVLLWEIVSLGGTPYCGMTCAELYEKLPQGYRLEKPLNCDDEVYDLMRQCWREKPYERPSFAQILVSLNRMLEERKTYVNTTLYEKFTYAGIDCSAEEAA
Serine/threonine-protein kinase Chk1 (Homo sapiens), sequence (O14757 whole entry): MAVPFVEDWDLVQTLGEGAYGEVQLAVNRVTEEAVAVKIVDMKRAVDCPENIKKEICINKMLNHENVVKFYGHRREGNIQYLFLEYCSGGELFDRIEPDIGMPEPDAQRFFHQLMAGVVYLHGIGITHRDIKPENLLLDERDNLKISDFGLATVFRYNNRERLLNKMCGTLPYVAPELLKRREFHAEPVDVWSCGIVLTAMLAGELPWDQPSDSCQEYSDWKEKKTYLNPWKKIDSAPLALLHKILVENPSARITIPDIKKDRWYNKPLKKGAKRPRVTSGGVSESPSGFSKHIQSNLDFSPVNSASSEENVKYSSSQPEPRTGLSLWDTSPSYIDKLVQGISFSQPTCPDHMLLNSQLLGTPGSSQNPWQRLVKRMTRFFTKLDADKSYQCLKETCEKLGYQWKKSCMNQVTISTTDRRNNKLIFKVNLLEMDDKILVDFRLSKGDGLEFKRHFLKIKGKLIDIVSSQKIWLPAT
Serine/threonine-protein kinase pim-2 (Homo sapiens), sequence (Q9P1W9 whole entry, looked up): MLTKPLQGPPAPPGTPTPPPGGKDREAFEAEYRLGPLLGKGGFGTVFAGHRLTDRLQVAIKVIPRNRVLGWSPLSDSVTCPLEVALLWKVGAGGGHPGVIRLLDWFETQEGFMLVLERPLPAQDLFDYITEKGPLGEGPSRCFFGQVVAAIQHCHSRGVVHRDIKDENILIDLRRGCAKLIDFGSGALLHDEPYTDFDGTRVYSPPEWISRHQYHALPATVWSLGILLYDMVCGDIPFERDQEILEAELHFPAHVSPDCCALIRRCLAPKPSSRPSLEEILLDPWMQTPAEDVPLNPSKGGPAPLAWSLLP

- Activity [1]: 56%
- Activity [2]: 95%
- Activity [3]: 98%
- Activity [4]: 109%
- Activity [5]: 110%
- Activity [6]: 114%
- Activity [7]: 110%
- Activity [8]: 98%
- Activity [9]: 98%
- Activity [11]: 35%
- Activity [12]: 81%
- IC50 [13]: 220 nM
- Activity [14]: 99%
- Activity [15]: 51%
- Activity [17]: 108%
- Activity [18]: 101%
- IC50 [19]: 860 nM
- Activity [20]: 88%
- Activity [21]: 97%
- Activity [22]: 110%
- Activity [23]: 109%
- Activity [24]: 110%
- Activity [26]: 120%
- Activity [27]: 101%
- Activity [28]: 63%
- Activity [29]: 101%
- Activity [30]: 105%
- Activity [33]: 95%
- Activity [34]: 107%
- Activity [35]: 80%
- IC50 [36]: 790 nM
- Activity [37]: 90%
- Activity [38]: 110%
- Activity [39]: 86%
- Activity [40]: 112%
- Activity [41]: 112%
- Activity [42]: 133%
- Activity [43]: 140%
SMILES: O=C(O)c1ccc(Nc2ncc3c(n2)-c2ccc(Cl)cc2C(c2c(F)cccc2F)=NC3)cc1 [MLN-8054]
- Activity [10]: 59.8%
- Activity [16]: 12.9%
- Activity [25]: 4.9%
- Activity [31]: 36.1%
- Activity [32]: 45.4%
